Experiment: Toxicity liver stage against HepG2, at 10uM
Assay type: cell-based
Parameters: test concentration 10 uM, cell line HepG2-A16-CD81EGFP
Conditions: human, HepG2-A16-CD81EGFP cells; read-out: INHIBITION
Procedure, shortened: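 Uninfected HepG2-A16-CD81EGFP cells, 3 × 10^3 per well, 1536-well, plated on prespotted compound at 10 μM final, parasite-free screening media added to match infected plates; puromycin 10 μM positive, DMSO 0.5% negative; run in parallel with 48 h PbLuc assay at 37 °C, 5% CO2; viability by CellTiter-Glo luminescence, normalized to controls.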

SMILES | cytotoxicity at 10 µM
O=C(NCC1CC1)C1=NOC2(CCN(Cc3ccc(Cl)c(F)c3)C2)C1 (stereo not given) | 13.5%
COC(=O)c1sccc1S(=O)(=O)N1CCC(Oc2ncccc2Cl)CC1 | -16.8%
Cc1ccc(CN(C)C(=O)CNC(C)(C)c2noc(C(C)(C)C)n2)o1 | 2.43%
Cc1ncccc1C(=O)Nc1cccc(Cn2ccccc2=O)c1 | 3.06%
COc1ccc(CCN2CCCC(n3cncn3)C2)cc1 (stereo not given) | -6.2%
CSCC(C)N(C)C(=O)CN1CCN(c2ccccn2)CC1 (stereo not given) | -7.59%
CS(=O)(=O)NCC1CCCCN1Cc1cccc(C#N)c1 (stereo not given) | 0.528%
Cc1ccc(N2CCCN(C(=O)c3cccc4c3ccn4C)CC2)nn1 | 0.983%
Cc1oc(NC(=O)C(C)N2CCN(C(C)(C)CO)CC2)c(C#N)c1C (stereo not given) | -3.62%
Cc1nc(C)n(CC2CCCN2CC(=O)Nc2nncs2)n1 (stereo not given) | 14.3%
C=C(C)CN(CC)Cc1nc(CC)no1 | 12.6%
Cc1cc(C(=O)Nc2ccn(CCCN3CCCC3)n2)no1 | -4.13%
Cc1nnc(NC(=O)CN(C)CC2CCCN2c2cccnn2)s1 (stereo not given) | -15%
N#CCCN(C(=O)CN1CCCC1Cc1ccccc1)c1ccccc1 (stereo not given) | -20.7%
COc1cc(NC(=O)c2ccccc2F)c(C(=O)N(C)C)cc1OC | -14.8%
COc1ccc(NC(C)C(=O)NCCc2cccs2)cc1F (stereo not given) | -13.5%
O=C(c1ccccc1)N1CC[C@H]2C[C@@H](c3nnc(C4CC4)o3)O[C@@H]2C1 | -99.2%
O=C(c1ccccc1)N1CC[C@H]2C[C@H](c3nnc(C4CC4)o3)O[C@@H]2C1 | -102%
Cc1ccccc1Oc1ncccc1CNC(=O)Cn1cccnc1=O | -16.8%
CC(C)NC(=O)N1CCCC(Cn2cc(-c3ccc(F)cc3)nn2)C1 (stereo not given) | 12.5%
CSc1nccc(NCc2cc3n(n2)CCCN(S(C)(=O)=O)C3)n1 | 3.25%
COc1ccc(C(=O)N2CCN(c3cc(CCN)nc(C)n3)CC2)cc1 | -8.56%
CN(Cc1cc2n(n1)CCCN(C(=O)N1CCCC1)C2)Cc1nccs1 | -0.63%

SMILES | cytotoxicity at 10 µM
CCc1csc(CCNC(=O)C2CC(=O)N(C(C)C)C2)n1 (stereo not given) | -11.9%
Cc1nn2c(N3CCC(O)C3)cc(-c3ccccc3)nc2c1C (stereo not given) | -11.5%
Cn1c(Cn2ccnc2)nnc1C1CCN(C(=O)C2(C)CC2)CC1 | -9.7%
O=C(CCc1nccs1)N1CCCC(n2cccn2)C1 (stereo not given) | -14.4%
Cc1nc(C)n(CC2CCCN2CC(=O)NC2CCOCC2)n1 (stereo not given) | -4.43%
CS(=O)(=O)NCC1CCCN(C(=O)c2cccc(F)c2)C1 (stereo not given) | -6.93%
Cc1noc(CN2CCCC2c2noc(C3CC3)n2)n1 (stereo not given) | -23.6%
N#Cc1ccc(N2CCCN(C(=O)CC3CCCO3)CC2)cc1 (stereo not given) | -4.69%
CC(O)CN1CCC(CNCc2cccc(OC(C)C)c2)CC1 (stereo not given) | -8.16%
CC(C)NC(=O)Nc1ccc(CNCc2cccc(OC(F)F)c2)cc1 | -7.96%
Cc1cnn(CC2CCCN2CC(=O)Nc2cc(C)nn2C)c1 (stereo not given) | -20.1%
CS(=O)(=O)NCc1cnc2n1CCN(Cc1ccco1)CC2 | -4.31%
CN(C)C(=O)CC1CC2(CCN(c3ncccn3)CC2)c2ccccc21 (stereo not given) | -16.7%
Cn1ccnc1CN1CCN2C[C@H](Oc3cccc(F)c3)C[C@H]2C1 | 13.6%
c1ccc(N2CCC3(COCCN(c4ncccn4)C3)C2)nc1 (stereo not given) | 2.78%
Cc1ccc2c(c1)CCC21CCN(C(=O)CN(C)C)CC1 | -6.25%
CCO[C@H]1CN(CC2CCOCC2)[C@@H]2CCCO[C@H]12 | -109%
c1cncc(OCc2noc3c2CN(Cc2ccco2)CC3)c1 | 1.71%
NCC1CCC2(CCN(C(=O)c3ccccn3)CC2)CO1 (stereo not given) | -111%
CCOC[C@]12COC[C@H]1CN(Cc1ccc3c(c1)OCO3)C2 | -119%
CC(=O)N1CCO[C@@H]2CN(Cc3ccccc3Cl)C[C@@H]2C1 | -110%
CCn1ncc2c1C(COC)N(C(=O)c1cscn1)CC2 (stereo not given) | -98.1%
